The record followed here is ChEMBL document CHEMBL1938255, “Novel 1-hydroxypiperazine-2,6-diones as new leads in the inhibition of metalloproteinases” (J Med Chem, 2011).

One may read the IC50 as the point on the concentration scale where inhibition reaches its midpoint.

One series addresses Stromelysin-1 (Homo sapiens, UniProt P08254). The experiment in a line: Inhibition of MMP3 using Mca-Arg-Pro-Lys-Pro-Val-Glu-Nva-Trp-Arg-Lys(Dnp)-NH2 as substrate preincubated for 4 hrs measured every 15 secs for 20 mins by fluorescence analysis. An outline of the steps: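 Pro-MMP3 activated with trypsin 5 μg/mL, 30 min, 37 °C, then soybean trypsin inhibitor 62 μg/mL. Enzyme at 5 nM final was incubated 4 h at 25 °C with seven inhibitor concentrations in Tris 50 mM pH 7.5, NaCl 150 mM, CaCl2 10 mM, Brij 35 0.05%, DMSO 1%.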

In a further series the target is Neutrophil collagenase (Homo sapiens, UniProt P22894). The experiment in a line: Inhibition of human recombinant MMP8 using Mca-Lys-Pro-Leu-Gly-Leu-Dap(Dnp)-Ala-Arg-NH2 as substrate preincubated for 4 hrs measured every 15 secs for 20 mins by fluorescence analysis. An outline of the steps:
(§1)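 The proenzymes were activated with 2 mM APMA for 1 h at 37 °C. Final enzyme was 0.5 nM for MMP2 and 1.5 nM for MMP8. Each was incubated 4 h at 25 °C with seven inhibitor concentrations in pH 7.5 Tris/NaCl/CaCl2/Brij 35/1% DMSO buffer. With 2 μM substrate, fluorescence (325/395 nm) was read every 15 s for 20 min. IC50 came from fractional initial velocity; mean of three independent runs.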

The target in series [1] is Matrix metalloproteinase-14 (Homo sapiens, UniProt P50281). The series can be described thus: Inhibition of human recombinant MMP14 using Mca-Lys-Pro-Leu-Gly-Leu-Dap(Dnp)-Ala-Arg-NH2 as substrate preincubated for 4 hrs measured every 15 secs for 20 mins by fluorescence analysis. The method, boiled down:
(§2)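 Catalytic domains of MMP14 (1.0 nM final) and MMP16 (15 nM), and TACE (7.5 nM), were incubated 4 h at 25 °C with seven inhibitor concentrations. Buffer was Tris 50 mM pH 7.5, NaCl 150 mM, CaCl2 10 mM, Brij 35 0.05%, DMSO 1%. Substrate 2 μM final; hydrolysis read at 325/395 nm every 15 s for 20 min. IC50 from Vi/Vo = 1/(1+[I]/IC50); mean of three experiments.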

For series [2], the target named is Disintegrin and metalloproteinase domain-containing protein 17 (Homo sapiens, UniProt P78536). The series can be described thus: Inhibition of TACE using Mca-Lys-Pro-Leu-Gly-Leu-Dap(Dnp)-Ala-Arg-NH2 as substrate preincubated for 4 hrs measured every 15 secs for 20 mins by fluorescence analysis. The method, boiled down: as §2
For series [3], the target named is Matrix metalloproteinase-9 (Homo sapiens, UniProt P14780). The series can be described thus: Inhibition of human recombinant MMP9 using Mca-Lys-Pro-Leu-Gly-Leu-Dap(Dnp)-Ala-Arg-NH2 as substrate preincubated for 4 hrs measured every 15 secs for 20 mins by fluorescence analysis. An outline of the steps: (§3)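 APMA activation at 1 mM, 1 h, 37 °C. Final enzyme was 0.3 nM for MMP13 and 1.3 nM for MMP9. Enzyme and inhibitor (seven concentrations) were incubated 4 h at 25 °C in Tris 50 mM pH 7.5 buffer with 150 mM NaCl, 10 mM CaCl2, 0.05% Brij 35, 1% DMSO. Substrate 2 μM final, ex 325/em 395 nm, every 15 s over 20 min. IC50 via Vi/Vo = 1/(1+[I]/IC50); three experiments averaged.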

Another series has as its target Collagenase 3 (Homo sapiens, UniProt P45452). The experiment in a line: Inhibition of MMP13 using Mca-Lys-Pro-Leu-Gly-Leu-Dap(Dnp)-Ala-Arg-NH2 as substrate preincubated for 4 hrs measured every 15 secs for 20 mins by fluorescence analysis. An outline of the steps:
as §3

The target in series [4] is 72 kDa type IV collagenase (Homo sapiens, UniProt P08253). The experiment in a line: Inhibition of human recombinant MMP2 using Mca-Lys-Pro-Leu-Gly-Leu-Dap(Dnp)-Ala-Arg-NH2 as substrate preincubated for 4 hrs measured every 15 secs for 20 mins by fluorescence analysis. The method, boiled down:
as §1

The target in another series is T1, Interstitial collagenase (Homo sapiens, UniProt P03956).
T1 sequence (P03956 whole entry): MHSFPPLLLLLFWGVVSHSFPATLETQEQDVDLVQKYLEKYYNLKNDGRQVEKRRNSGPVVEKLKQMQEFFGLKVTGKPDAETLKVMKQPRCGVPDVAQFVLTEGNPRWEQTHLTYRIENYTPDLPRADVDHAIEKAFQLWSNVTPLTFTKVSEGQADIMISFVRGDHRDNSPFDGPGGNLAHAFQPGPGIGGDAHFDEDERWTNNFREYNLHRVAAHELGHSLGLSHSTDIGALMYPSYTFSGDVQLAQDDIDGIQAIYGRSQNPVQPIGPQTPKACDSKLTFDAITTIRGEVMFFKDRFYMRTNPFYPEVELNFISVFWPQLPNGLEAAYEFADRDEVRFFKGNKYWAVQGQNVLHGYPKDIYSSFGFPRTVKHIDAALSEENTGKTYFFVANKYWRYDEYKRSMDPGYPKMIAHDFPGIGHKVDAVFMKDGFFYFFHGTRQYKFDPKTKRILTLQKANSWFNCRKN
The experiment in a line: Inhibition of MMP1 using Mca-Lys-Pro-Leu-Gly-Leu-Dap(Dnp)-Ala-Arg-NH2 as substrate preincubated for 4 hrs measured every 15 secs for 20 mins by fluorescence analysis. An outline of the steps:
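Pro-MMP1 activated with 2 mM APMA, 2 h, 37 °C. Enzyme at 2.0 nM final was preincubated 4 h at 25 °C with inhibitor at seven concentrations in Tris 50 mM pH 7.5, NaCl 150 mM, CaCl2 10 mM, Brij 35 0.05%, DMSO 1%. Substrate was 2 μM final, read ex 325/em 395 nm every 15 s for 20 min. IC50 from Vi/Vo = 1/(1+[I]/IC50); mean of three experiments.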

The target of series [5] is Macrophage metalloelastase (Homo sapiens, UniProt P39900). The series can be described thus: Inhibition of MMP12 using Mca-Lys-Pro-Leu-Gly-Leu-Dap(Dnp)-Ala-Arg-NH2 as substrate preincubated for 4 hrs measured every 15 secs for 20 mins by fluorescence analysis. The method, boiled down: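 Pro-MMP12 was autoactivated for 30 h at 37 °C in assay buffer (Tris 50 mM pH 7.5, NaCl 150 mM, CaCl2 10 mM, Brij 35 0.05%, DMSO 1%). Enzyme at 1.0 nM final was incubated 4 h at 25 °C with seven inhibitor concentrations. Substrate 2 μM final, fluorescence ex 325/em 395 nm every 15 s for 20 min. IC50 via initial-velocity equation; mean of three experiments.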

The target of series [6] is Matrix metalloproteinase-16 (Homo sapiens, UniProt P51512). The series can be described thus: Inhibition of human recombinant MMP16 using Mca-Lys-Pro-Leu-Gly-Leu-Dap(Dnp)-Ala-Arg-NH2 as substrate preincubated for 4 hrs measured every 15 secs for 20 mins by fluorescence analysis. An outline of the steps:
as §2

The target in another series is T2, Matrilysin (Homo sapiens, UniProt P09237).
T2 sequence (P09237 whole entry): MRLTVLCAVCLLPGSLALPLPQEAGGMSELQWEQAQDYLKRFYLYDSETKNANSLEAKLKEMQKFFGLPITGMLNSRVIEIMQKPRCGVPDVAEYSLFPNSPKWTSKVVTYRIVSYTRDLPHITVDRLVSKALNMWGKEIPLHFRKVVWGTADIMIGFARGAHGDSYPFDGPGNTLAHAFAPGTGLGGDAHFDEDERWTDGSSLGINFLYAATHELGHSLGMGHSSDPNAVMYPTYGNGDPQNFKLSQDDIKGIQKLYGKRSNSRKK
The experiment in a line: Inhibition of MMP7 using Mca-Lys-Pro-Leu-Gly-Leu-Dap(Dnp)-Ala-Arg-NH2 as substrate preincubated for 4 hrs measured every 15 secs for 20 mins by fluorescence analysis. An outline of the steps:
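Pro-MMP7 activated with 3.3 mM APMA, 2 h, 37 °C, then used at 1.3 nM final. Enzyme was preincubated with seven inhibitor concentrations for 4 h at 25 °C in pH 7.5 Tris buffer with NaCl, CaCl2, Brij 35 and 1% DMSO. Fluorogenic substrate 2 μM final; fluorescence (325/395 nm) recorded every 15 s for 20 min. IC50 from initial-velocity ratio; mean of three experiments.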

Series [7] can be described thus: Stability in D2O assessed as compound decomposition at pD 7 after 3 days by NMR spectroscopy. The series is classed as physicochemical. As to conditions: pH 7, read-out: Drug metabolism.
Series [8] in a line: Stability in D2O assessed as compound decomposition at pD 7 after 24 hrs by NMR spectroscopy. The series is classed as physicochemical. The conditions noted are these: pH 7, read-out: Drug metabolism.
A short description of series [9]: Stability in D2O assessed as compound decomposition at pD 7 after 20 days by NMR spectroscopy. It counts as physicochemical. As to conditions: pH 7, read-out: Drug metabolism.
Series [10] in a line: Stability in D2O assessed as compound decomposition at pD 2 after 10 days by NMR spectroscopy. The series is classed as physicochemical. As to conditions: pH 2, read-out: Drug metabolism.
A short description of series [11]: Stability in D2O assessed as compound decomposition at pD 2 after 24 hrs by NMR spectroscopy. The series is classed as physicochemical. The conditions noted are these: pH 2, read-out: Drug metabolism.
Series [12] in a line: Stability in D2O assessed as compound decomposition at pD 2 after 5 days by NMR spectroscopy. The series is classed as physicochemical. As to conditions: pH 2, read-out: Drug metabolism.
Series [13] is described as follows: Stability in D2O assessed as compound decomposition at pD 7 after 5 days by NMR spectroscopy. As to conditions: pH 7, read-out: Drug metabolism. The series is classed as physicochemical.
Series [14] can be described thus: Stability in D2O assessed as compound decomposition at pD 2 after 48 hrs by NMR spectroscopy. The series is classed as physicochemical. As to conditions: pH 2, read-out: Drug metabolism.

Some results are limits rather than exact numbers.

Chain of Macrophage metalloelastase (P39900 whole entry): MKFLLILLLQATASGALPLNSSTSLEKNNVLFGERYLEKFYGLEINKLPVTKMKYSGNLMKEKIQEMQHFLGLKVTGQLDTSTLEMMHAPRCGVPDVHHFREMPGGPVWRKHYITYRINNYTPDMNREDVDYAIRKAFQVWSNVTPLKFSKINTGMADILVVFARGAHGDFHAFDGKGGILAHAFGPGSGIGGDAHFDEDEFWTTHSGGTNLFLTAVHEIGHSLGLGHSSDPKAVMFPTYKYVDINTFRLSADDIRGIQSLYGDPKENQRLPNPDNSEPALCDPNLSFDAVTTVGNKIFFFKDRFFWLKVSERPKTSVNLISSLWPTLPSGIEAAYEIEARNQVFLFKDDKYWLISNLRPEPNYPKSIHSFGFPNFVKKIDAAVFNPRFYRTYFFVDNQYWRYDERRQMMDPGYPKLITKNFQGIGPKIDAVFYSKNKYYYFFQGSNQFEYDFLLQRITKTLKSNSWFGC
Chain of Stromelysin-1 (P08254 whole entry): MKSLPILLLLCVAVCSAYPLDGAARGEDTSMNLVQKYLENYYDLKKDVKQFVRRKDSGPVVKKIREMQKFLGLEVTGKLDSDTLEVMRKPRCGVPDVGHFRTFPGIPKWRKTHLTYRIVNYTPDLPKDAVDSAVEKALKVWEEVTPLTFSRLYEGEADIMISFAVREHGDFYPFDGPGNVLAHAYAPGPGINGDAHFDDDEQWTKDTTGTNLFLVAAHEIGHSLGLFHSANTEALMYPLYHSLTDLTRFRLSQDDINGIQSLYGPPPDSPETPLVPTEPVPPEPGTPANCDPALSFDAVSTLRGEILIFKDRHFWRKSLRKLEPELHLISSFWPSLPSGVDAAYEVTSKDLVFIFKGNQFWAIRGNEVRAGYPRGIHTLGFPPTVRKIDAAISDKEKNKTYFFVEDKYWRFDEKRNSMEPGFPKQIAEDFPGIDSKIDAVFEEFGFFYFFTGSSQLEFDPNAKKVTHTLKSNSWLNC
Chain of Matrix metalloproteinase-16 (P51512 whole entry): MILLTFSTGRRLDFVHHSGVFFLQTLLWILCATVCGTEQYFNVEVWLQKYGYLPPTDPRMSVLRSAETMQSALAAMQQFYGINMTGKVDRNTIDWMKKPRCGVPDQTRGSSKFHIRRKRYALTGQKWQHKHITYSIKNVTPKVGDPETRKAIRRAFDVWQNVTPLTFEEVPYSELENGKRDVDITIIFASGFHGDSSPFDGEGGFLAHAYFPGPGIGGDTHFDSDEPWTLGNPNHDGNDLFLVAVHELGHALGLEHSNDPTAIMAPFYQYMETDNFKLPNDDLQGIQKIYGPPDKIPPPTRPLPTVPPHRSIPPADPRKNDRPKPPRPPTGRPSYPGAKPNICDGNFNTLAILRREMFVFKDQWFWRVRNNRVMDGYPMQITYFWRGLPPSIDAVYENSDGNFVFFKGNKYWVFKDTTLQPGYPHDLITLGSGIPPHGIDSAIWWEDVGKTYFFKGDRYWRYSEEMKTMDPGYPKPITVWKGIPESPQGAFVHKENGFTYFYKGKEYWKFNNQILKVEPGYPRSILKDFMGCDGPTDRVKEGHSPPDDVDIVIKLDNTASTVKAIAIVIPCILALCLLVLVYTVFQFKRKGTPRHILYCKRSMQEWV
Chain of 72 kDa type IV collagenase (P08253 whole entry): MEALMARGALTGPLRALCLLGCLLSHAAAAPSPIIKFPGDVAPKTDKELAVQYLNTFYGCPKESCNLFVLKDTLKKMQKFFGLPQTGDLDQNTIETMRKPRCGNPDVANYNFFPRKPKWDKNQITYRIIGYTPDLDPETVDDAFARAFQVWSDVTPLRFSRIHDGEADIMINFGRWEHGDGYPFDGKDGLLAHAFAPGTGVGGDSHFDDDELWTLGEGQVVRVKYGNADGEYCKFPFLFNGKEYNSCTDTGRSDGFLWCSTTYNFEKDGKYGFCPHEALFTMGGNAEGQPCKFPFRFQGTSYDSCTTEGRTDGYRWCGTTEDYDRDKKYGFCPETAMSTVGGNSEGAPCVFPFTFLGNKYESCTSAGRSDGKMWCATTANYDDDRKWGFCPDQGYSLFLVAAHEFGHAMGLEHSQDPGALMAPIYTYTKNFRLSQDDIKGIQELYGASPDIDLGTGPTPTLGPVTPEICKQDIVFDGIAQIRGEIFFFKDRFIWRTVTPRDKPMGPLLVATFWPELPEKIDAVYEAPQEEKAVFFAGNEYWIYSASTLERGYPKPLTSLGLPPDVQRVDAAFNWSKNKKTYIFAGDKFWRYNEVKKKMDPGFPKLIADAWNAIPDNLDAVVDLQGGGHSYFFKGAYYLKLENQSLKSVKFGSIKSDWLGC
Chain of Matrix metalloproteinase-9 (P14780 whole entry): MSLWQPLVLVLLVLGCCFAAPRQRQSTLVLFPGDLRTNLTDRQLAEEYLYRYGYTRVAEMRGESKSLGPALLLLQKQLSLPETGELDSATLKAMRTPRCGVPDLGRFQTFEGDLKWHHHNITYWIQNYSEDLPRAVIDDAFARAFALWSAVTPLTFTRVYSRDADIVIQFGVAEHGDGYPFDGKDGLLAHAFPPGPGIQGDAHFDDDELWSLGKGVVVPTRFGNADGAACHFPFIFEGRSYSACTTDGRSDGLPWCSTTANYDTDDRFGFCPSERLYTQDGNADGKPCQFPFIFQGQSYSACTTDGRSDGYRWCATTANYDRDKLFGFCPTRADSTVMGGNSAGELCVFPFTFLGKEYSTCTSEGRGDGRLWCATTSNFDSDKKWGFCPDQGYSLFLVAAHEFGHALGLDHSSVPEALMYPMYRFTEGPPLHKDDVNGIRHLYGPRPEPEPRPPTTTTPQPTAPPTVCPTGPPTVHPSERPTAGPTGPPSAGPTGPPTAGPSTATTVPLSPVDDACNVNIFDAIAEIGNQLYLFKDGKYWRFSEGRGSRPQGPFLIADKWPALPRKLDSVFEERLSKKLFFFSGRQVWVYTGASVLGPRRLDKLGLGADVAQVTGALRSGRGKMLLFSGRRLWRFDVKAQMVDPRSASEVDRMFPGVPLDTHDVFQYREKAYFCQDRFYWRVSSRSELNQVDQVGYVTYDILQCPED
Chain of Neutrophil collagenase (P22894 whole entry): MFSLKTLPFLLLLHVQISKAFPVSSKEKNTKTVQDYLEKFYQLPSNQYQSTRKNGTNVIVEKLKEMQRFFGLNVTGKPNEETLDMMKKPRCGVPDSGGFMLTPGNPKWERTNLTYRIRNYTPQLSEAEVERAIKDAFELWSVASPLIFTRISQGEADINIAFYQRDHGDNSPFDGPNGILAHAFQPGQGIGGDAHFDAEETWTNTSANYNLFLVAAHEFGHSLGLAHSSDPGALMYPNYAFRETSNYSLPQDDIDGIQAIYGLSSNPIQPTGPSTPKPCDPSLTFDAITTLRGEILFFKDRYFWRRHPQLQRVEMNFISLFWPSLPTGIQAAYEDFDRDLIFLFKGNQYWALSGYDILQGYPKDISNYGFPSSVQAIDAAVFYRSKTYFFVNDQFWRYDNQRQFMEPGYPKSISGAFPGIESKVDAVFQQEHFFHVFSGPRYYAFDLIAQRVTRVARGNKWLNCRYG
Chain of Disintegrin and metalloproteinase domain-containing protein 17 (P78536 whole entry, the tested form may be a part): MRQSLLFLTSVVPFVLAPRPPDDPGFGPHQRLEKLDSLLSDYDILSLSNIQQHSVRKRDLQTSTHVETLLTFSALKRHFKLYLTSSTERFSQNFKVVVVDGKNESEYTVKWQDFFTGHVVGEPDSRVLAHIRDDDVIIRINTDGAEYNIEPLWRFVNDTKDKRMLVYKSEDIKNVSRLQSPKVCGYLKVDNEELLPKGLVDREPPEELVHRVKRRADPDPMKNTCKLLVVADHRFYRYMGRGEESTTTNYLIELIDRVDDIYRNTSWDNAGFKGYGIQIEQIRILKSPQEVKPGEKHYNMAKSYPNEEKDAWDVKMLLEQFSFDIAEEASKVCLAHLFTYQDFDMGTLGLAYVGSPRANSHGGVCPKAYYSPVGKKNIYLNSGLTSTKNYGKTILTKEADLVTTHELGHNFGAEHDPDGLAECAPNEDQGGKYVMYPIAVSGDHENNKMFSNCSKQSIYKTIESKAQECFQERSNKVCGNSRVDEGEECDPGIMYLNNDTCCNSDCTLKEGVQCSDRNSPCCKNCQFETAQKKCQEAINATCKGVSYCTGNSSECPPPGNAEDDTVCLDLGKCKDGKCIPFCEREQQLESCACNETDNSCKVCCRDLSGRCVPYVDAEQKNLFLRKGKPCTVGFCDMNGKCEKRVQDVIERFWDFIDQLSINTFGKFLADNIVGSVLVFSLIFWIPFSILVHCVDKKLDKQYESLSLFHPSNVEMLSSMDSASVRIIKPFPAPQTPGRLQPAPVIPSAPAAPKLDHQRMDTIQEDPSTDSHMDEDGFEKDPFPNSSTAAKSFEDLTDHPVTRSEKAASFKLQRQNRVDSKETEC

Compound `CC(C)[C@H](C(=O)NO)N(CC(=O)O)S(=O)(=O)c1ccc(Oc2ccccc2)cc1` registered an IC50 on Stromelysin-1 of 6.7 nM.

Regarding `CC(C)[C@@H]1C(=O)N(O)C(=O)CN1S(=O)(=O)c1ccc(Oc2ccccc2)cc1`, the IC50 amounted to 220 nM against Stromelysin-1; 21 nM at Neutrophil collagenase; 83 nM in series [1]; 10000 nM in series [2]; 30 nM in [3]; 9.5 nM against Collagenase 3. The IC50 in series [4] is 30 nM; against Interstitial collagenase it was 1600 nM; in series [5], 23 nM; in series [6], 39 nM.

With `CC(C)[C@@H]1C(=O)N(O)C(=O)CN1S(=O)(=O)c1ccc(-c2ccccc2)cc1`, the IC50 against Stromelysin-1 is 3900 nM; on Neutrophil collagenase it was 67 nM; in series [1], 3900 nM; in series [2], 16000 nM; in series [3], 660 nM; against Collagenase 3, 52 nM. Also, the IC50 in [4] was 240 nM; at Interstitial collagenase it was 1300 nM; in series [5], 19 nM; in series [6] it was 2200 nM.

At Matrilysin, `COc1ccc(S(=O)(=O)N(Cc2cccnc2)[C@@H](C(=O)NO)C(C)C)cc1` [CGS-27023A] gave an IC50 of 380 nM.

As for `COc1ccc(S(=O)(=O)N2CC(=O)N(O)C(=O)[C@H]2C(C)C)cc1`, the degraded at 72 h in [7] was found to be 3%. The degraded at 24 h in series [8] and in series [11] was under 1% in each case. The degraded at 480 h in [9] is 7%. Further, the IC50 against Stromelysin-1 amounted to 3400 nM; at Neutrophil collagenase, 300 nM; in series [1], 2200 nM; in series [2], 33000 nM; in series [3] it was 690 nM; at Collagenase 3, 300 nM. The IC50 in [4] worked out at 1200 nM; on Interstitial collagenase, 4900 nM; in [5] it was 66 nM; against Matrilysin, 39000 nM; in series [6], 1100 nM. Further, the degraded at 240 h in series [10] was 8%. Moreover, the degraded at 120 h in [12] stood at 5%; in series [13], 6%. Besides, in series [14], the degraded at 48 h was 2%.
